Experiment [1] concerns the target T1, Adenosine receptor A1 (Homo sapiens) (UniProt P30542).
T1 sequence (whole entry): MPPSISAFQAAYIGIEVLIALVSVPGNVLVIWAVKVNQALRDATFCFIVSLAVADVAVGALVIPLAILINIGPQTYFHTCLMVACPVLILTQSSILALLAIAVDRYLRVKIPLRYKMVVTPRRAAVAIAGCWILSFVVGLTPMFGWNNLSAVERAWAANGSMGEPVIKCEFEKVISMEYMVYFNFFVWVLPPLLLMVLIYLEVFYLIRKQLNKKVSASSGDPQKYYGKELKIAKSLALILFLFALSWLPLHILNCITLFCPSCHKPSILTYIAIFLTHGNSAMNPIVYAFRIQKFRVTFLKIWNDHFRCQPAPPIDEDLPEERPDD
Description: Displacement of [3H]DPCPX from recombinant human A1 adenosine receptor expressed in CHO cells at 10 uM after 120 mins by scintillation counting. The experiment is classed as cell-based. Summed up:
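Membranes from hA1CHO cells incubated with 1 nM [3H]DPCPX in 50 mM Tris–HCl pH 7.4 at 25 °C for 120 min. Compound added from a 100-fold DMSO stock, so 1% DMSO final, also present in controls. Bound ligand separated on GF/B filters and counted by scintillation. Result given as % of control specific binding.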

Experiment [2] addresses T1, Adenosine receptor A1 (Homo sapiens). Description: Binding affinity to recombinant human A1 adenosine receptor allosteric site expressed in CHO cells assessed as potentiation of CCPA-induced [3H]DPCPX displacement at 10 uM after 90 mins relative to control. It counts as cell-based. An outline of the steps:
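Competition of CCPA (0.01 nM–1 µM) against 1 nM [3H]DPCPX on hA1CHO membranes, run in triplicate, 90 min at 25 °C, in 50 mM Tris–HCl pH 7.4, with or without test compound at 10 µM. Nonspecific binding taken with 1 µM DPCPX. Ki by Cheng–Prusoff. Shift = Ki(CCPA)/Ki(CCPA + 10 µM compound).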

The target is the same in experiment [3]. Description: Binding affinity to recombinant human A1 adenosine receptor allosteric site expressed in CHO cells assessed as [3H]CCPA Bmax shift at 10 uM after 90 mins relative to control. The experiment is classed as cell-based. An outline of the steps: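 Saturation binding of [3H]CCPA (0.05–20 nM) to hA1CHO membranes. Membranes pretreated with adenosine deaminase 3 UI/mL for 30 min at 37 °C. Run in triplicate, 90 min at 25 °C, in 50 mM Tris–HCl pH 7.4, with or without test compound at final 10 µM. Nonspecific binding taken with 1 µM R-PIA. Bmax fitted by LIGAND. Shift is the fold of Bmax increase over control.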

Experiment [4] has the same target. Description: Binding affinity to recombinant human A1 adenosine receptor allosteric site expressed in CHO cells assessed as [3H]DPCPX Bmax shift at 10 uM after 90 mins relative to control. The experiment is classed as cell-based. An outline of the steps:
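Saturation binding of [3H]DPCPX (0.05–20 nM) to hA1CHO membranes, run in triplicate, 90 min at 25 °C, in 50 mM Tris–HCl pH 7.4, with or without test compound at final 10 µM. Nonspecific binding taken with 1 µM DPCPX. KD and Bmax fitted by LIGAND. Shift is the fold of Bmax increase over control.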

The target of experiment [5] is Adenosine receptor A2a (Homo sapiens) (UniProt P29274). Description: Displacement of [3H]ZM241385 from recombinant human A2A adenosine receptor expressed in CHO cells at 10 uM after 60 mins by scintillation counting. It counts as cell-based. An outline of the steps: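 Membranes from hA2ACHO cells incubated with 1 nM [3H]ZM 241385 in 50 mM Tris–HCl, 10 mM MgCl2, pH 7.4 at 4 °C for 60 min. Compound added from a 100-fold DMSO stock, 1% DMSO final, also in controls. Separated by GF/B filtration and counted by scintillation. Result given as % of control specific binding.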
(In general: Loss of bound radioactivity is the signal in a displacement assay; it reports binding, not function.)

The target of experiment [6] is T2, Adenosine receptor A3 (Homo sapiens) (UniProt P0DMS8).
T2 sequence (whole entry): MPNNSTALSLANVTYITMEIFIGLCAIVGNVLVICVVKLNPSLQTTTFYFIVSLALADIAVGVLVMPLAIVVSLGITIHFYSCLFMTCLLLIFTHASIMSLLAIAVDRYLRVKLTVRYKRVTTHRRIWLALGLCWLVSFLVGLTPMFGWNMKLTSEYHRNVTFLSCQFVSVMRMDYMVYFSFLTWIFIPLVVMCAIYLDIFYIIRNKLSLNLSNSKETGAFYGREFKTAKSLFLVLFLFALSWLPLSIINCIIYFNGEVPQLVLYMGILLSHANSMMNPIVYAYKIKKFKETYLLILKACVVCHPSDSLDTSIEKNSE
Description: Displacement of [3H]MRE3008F20 from recombinant human A3 adenosine receptor expressed in CHO cells at 10 uM after 120 mins by scintillation counting. The experiment is classed as cell-based. Summed up:
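Membranes from hA3CHO cells incubated with 2 nM [3H]MRE 3008F20 in 50 mM Tris–HCl, 10 mM MgCl2, 1 mM EDTA, pH 7.4 at 4 °C for 120 min. Compound added from a 100-fold DMSO stock, 1% DMSO final, also in controls. Separated by GF/B filtration and counted by scintillation. Result given as % of control specific binding.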

The target in experiment [7] is T1, Adenosine receptor A1 (Homo sapiens). Description: Allosteric enhancer activity at recombinant human A1 adenosine receptor expressed in CHO cells assessed as change in forskolin-induced cAMP production at 0.01 uM after 6 mins by radioimmunoassay. It counts as functional, cell-based. An outline of the steps: (§1)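 hA1CHO cells (about 8000 fmol/mg protein) thawed from low-passage stocks, grown in Ham's F-12 with 10% FBS and G-418, then plated 48 h. Test compound at 0.01, 0.1, 1 or 10 µM with CPA (0.05–0.1 nM) for 6 min at 36 °C. Stopped with HCl (final 50 mM). cAMP in acidified extracts measured by radioimmunoassay. Reference enhancer run in each experiment. Four experiments per concentration.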
In general terms: Cyclic AMP is a second messenger, typically raised through Gs and lowered through Gi signalling.

For experiment [8] the target is unchanged. Put plainly: Allosteric enhancer activity at recombinant human A1 adenosine receptor expressed in CHO cells assessed as change in forskolin-induced cAMP production at 0.1 uM after 6 mins by radioimmunoassay. The experiment is classed as functional, cell-based. Summed up:
as §1

For experiment [9] the target is unchanged. Description: Allosteric enhancer activity at recombinant human A1 adenosine receptor expressed in CHO cells assessed as change in forskolin-induced cAMP production at 10 uM after 6 mins by radioimmunoassay. It counts as functional, cell-based. Summed up:
as §1

Experiment [10] shares this target. Put plainly: Allosteric enhancer activity at recombinant human A1 adenosine receptor expressed in CHO cells assessed as change in forskolin-induced cAMP production at 1 uM after 6 mins by radioimmunoassay. It counts as functional, cell-based. Summed up: as §1

Our source for the inhibition, fold change (FC) and Activity values is ChEMBL document CHEMBL1932980, “Structure-activity relationships of 2-amino-3-aroyl-4-[(4-arylpiperazin-1-yl)methyl]thiophenes. Part 2: Probing the influence of diverse substituents at the phenyl of the arylpiperazine moiety on allosteric enhancer activity at the A₁ adenosine receptor” (Bioorg Med Chem, 2012).

As a reminder, the inhibition is the relative decrease from the control value, in per cent.

Chain of Adenosine receptor A2a (Homo sapiens) (P29274 whole entry): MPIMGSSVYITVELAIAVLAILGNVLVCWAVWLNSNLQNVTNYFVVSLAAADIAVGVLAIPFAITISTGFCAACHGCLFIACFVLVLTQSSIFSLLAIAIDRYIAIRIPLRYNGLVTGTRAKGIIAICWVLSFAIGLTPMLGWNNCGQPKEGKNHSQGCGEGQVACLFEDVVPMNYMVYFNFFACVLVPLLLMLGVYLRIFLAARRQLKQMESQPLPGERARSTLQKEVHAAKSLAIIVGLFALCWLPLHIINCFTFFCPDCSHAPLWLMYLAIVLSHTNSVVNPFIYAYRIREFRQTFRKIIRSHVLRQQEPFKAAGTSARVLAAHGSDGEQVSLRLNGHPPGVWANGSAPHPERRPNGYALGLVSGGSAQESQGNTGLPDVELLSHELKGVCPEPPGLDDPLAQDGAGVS

Turning to `Nc1scc(CN2CCN(c3cccc(F)c3)CC2)c1C(=O)c1ccc(Cl)cc1`, the inhibition in experiment [1] was 1%; in [5], 1%; in experiment [6] it was 4%. Moreover, the values for the fold change (FC) in [2], in experiment [3] and in [4] were 3.9, 4.8 and 1, respectively. Besides, the Activity in experiment [7] was -18%; in [8] it was -37%; in [9], -82%; in experiment [10], -86%.

On to `Nc1scc(CN2CCN(c3c(F)cccc3F)CC2)c1C(=O)c1ccc(Cl)cc1`, for which the values for the inhibition in experiment [1], in experiment [5] and in [6] were 1%, 1% and 4%, respectively. Further, the fold change (FC) in experiment [2] was found to be 5; in experiment [3], 6.3; in experiment [4] it was 1.1. Besides, the Activity is -12% in experiment [7], -23% in experiment [8], -80% in experiment [9] and -65% in [10].

Take `Nc1scc(CN2CCN(c3cccc4ccccc34)CC2)c1C(=O)c1ccc(Cl)cc1`: the inhibition was determined as 1% in experiment [1], 0% in experiment [5] and 0% in [6]. Also, the fold change (FC) is 1.3 in [2], 1.1 in [3] and 0.9 in experiment [4]. Also, the Activity in experiment [7] is 8.7%; in [8] it was 0%; in experiment [9] it was -21%; in experiment [10] it was 2.9%.

For `Nc1scc(CN2CCN(c3c(Cl)cccc3Cl)CC2)c1C(=O)c1ccc(Cl)cc1`, the inhibition was determined as 0% in experiment [1], 0% in [5] and 1% in [6]. For the same compound, the fold change (FC) came to 2.9 in experiment [2], 3.3 in experiment [3] and 0.9 in experiment [4]. In addition, the Activity in [7] is 15%; in [8], 0%; in experiment [9], -47%; in experiment [10], -2.2%.

As for `Nc1scc(CN2CCN(C(=O)Cc3ccc(Cl)cc3)CC2)c1C(=O)c1ccc(Cl)cc1`, the figures for the inhibition in [1], in experiment [5] and in experiment [6] were 1%, 0% and 0%, respectively. The fold change (FC) turned out to be 1.5 in experiment [2], 1.5 in experiment [3] and 0.9 in [4]. Moreover, the Activity was 2.1% in [7], 0% in [8], -42% in [9] and -8.1% in experiment [10].

Turning to `Nc1scc(CN2CCN(Cc3ccc(F)cc3)CC2)c1C(=O)c1ccc(Cl)cc1`, the inhibition in experiment [1] stood at 0%; in experiment [5], 0%; in experiment [6] it was 1%. Besides, the results for the fold change (FC) in experiment [2], in experiment [3] and in experiment [4] were 3.1, 3.7 and 0.9, respectively. For the same compound, the Activity in [7] is 2.2%; in experiment [8], -3.9%; in experiment [9], -82%; in experiment [10] it was -34%.

Regarding `Nc1scc(CN2CCN(c3cc(Cl)cc(Cl)c3)CC2)c1C(=O)c1ccc(Cl)cc1`, the results for the inhibition in experiment [1], in [5] and in [6] were 1%, 0% and 1%, respectively. Further, the fold change (FC) in experiment [2] was found to be 4.5; in [3] it was 5.8; in experiment [4], 1. The Activity in experiment [7] is -1%; in experiment [8], -22%; in [9], -74%; in experiment [10], -69%.

With `Nc1scc(CN2CCN(c3ccncc3)CC2)c1C(=O)c1ccc(Cl)cc1`, the values for the inhibition in experiment [1], in [5] and in experiment [6] were 1%, 0% and 2%, respectively. For the same compound, the fold change (FC) in experiment [2] came to 1.2; in [3], 1.1; in experiment [4], 0.9. The Activity in experiment [7] is -4%; in experiment [8], 1.4%; in experiment [9], -15%; in experiment [10], -8.3%.

As to `CC(C)N1CCN(Cc2csc(N)c2C(=O)c2ccc(Cl)cc2)CC1`, the inhibition in [1], in experiment [5] and in [6] was 0% in each case. In addition, the fold change (FC) in experiment [2] was 1.2; in experiment [3] it was 1.1; in [4] it was 0.9. Besides, the Activity in experiment [7] was -1%; in experiment [8] it was 3.6%; in experiment [9], -7.4%; in [10], 7.3%.

On to `Nc1scc(CN2CCN(CCCc3ccc(Cl)cc3)CC2)c1C(=O)c1ccc(Cl)cc1`, for which the inhibition in experiment [1], in experiment [5] and in [6] was 0% in each case. Besides, the fold change (FC) was determined as 1.6 in [2], 1.6 in experiment [3] and 0.9 in experiment [4]. Besides, the Activity in experiment [7] is 0%; in experiment [8], -3%; in experiment [9], -76%; in experiment [10], -30%.

Regarding `Nc1scc(CN2CCN(c3cc(F)cc(F)c3)CC2)c1C(=O)c1ccc(Cl)cc1`, the results for the inhibition in [1], in [5] and in experiment [6] were 0%, 0% and 2%, respectively. In addition, the fold change (FC) in [2] was found to be 4.8; in experiment [3], 6.2; in [4], 1.1. Also, the Activity in experiment [7] was -13%; in [8], -5%; in [9], -79%; in [10], -66%.

`Nc1scc(CN2CCC(c3ccc(Cl)cc3)CC2)c1C(=O)c1ccc(Cl)cc1`: the figures for the inhibition in experiment [1], in experiment [5] and in [6] were 0%, 0% and 6%, respectively. Moreover, the fold change (FC) was determined as 3.3 in [2], 3.9 in [3] and 1 in experiment [4]. Further, the Activity is 0% in [7], -2.3% in experiment [8], -61% in [9] and -24% in [10].
